Data set [1] concerns the target T1, Cytochrome P450 1A (Homo sapiens, UniProt P04798+P05177).
T1 sequence (P04798 whole entry): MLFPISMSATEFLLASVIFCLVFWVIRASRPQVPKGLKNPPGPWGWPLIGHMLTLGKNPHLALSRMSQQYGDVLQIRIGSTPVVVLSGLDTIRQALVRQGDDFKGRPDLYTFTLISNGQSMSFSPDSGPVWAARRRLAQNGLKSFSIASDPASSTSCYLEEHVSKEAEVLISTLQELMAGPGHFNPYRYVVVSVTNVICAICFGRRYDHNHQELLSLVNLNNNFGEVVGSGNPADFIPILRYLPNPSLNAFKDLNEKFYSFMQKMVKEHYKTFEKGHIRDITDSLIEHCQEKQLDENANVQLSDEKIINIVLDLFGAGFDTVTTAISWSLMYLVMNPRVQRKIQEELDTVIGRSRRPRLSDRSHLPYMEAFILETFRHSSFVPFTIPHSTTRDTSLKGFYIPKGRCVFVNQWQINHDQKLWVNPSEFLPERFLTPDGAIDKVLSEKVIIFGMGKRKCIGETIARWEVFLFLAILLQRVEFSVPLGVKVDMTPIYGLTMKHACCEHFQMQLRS
T1 sequence (P05177 whole entry): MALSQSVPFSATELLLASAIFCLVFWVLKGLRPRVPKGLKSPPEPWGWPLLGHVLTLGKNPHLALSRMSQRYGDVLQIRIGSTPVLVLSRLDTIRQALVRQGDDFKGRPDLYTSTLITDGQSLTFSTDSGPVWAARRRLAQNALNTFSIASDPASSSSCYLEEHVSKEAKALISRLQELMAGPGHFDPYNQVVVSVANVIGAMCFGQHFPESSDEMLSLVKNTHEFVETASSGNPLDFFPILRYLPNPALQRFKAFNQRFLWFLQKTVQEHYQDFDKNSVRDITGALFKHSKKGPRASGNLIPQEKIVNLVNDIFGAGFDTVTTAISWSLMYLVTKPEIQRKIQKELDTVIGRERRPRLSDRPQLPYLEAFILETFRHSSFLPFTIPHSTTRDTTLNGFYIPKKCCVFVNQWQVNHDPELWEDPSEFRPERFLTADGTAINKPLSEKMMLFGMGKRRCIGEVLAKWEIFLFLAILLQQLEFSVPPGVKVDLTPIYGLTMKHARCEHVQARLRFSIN
As to the kind of experiment: Inhibition of CYP1A in human liver microsomes.

The target of data set [2] is T2, Cytochrome P450 2C8 (Homo sapiens, UniProt P10632).
T2 sequence (P10632 whole entry): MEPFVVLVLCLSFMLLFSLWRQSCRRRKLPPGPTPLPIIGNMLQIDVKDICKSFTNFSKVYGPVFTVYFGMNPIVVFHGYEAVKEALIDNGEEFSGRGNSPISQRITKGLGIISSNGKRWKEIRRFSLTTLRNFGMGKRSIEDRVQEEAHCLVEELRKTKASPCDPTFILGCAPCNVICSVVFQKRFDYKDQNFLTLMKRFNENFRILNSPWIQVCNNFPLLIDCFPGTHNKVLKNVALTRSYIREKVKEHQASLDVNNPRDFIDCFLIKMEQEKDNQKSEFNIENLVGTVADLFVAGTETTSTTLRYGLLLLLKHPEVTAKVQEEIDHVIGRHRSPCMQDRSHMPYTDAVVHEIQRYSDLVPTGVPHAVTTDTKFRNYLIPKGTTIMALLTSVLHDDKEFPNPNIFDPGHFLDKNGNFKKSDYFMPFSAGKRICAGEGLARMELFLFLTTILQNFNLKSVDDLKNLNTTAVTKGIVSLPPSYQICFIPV
As to the kind of experiment: Inhibition of CYP2C8 in human liver microsomes. The data set is classed as ADME. A general note: Liver microsomes are vesicles of endoplasmic reticulum, rich in cytochrome P450 enzymes.

In data set [3] the target is Cytochrome P450 2C9 (Homo sapiens, UniProt P11712). Briefly: Inhibition of CYP2C9 in human liver microsomes. The data set is classed as ADME.
Chain of Cytochrome P450 2C9 (P11712 whole entry): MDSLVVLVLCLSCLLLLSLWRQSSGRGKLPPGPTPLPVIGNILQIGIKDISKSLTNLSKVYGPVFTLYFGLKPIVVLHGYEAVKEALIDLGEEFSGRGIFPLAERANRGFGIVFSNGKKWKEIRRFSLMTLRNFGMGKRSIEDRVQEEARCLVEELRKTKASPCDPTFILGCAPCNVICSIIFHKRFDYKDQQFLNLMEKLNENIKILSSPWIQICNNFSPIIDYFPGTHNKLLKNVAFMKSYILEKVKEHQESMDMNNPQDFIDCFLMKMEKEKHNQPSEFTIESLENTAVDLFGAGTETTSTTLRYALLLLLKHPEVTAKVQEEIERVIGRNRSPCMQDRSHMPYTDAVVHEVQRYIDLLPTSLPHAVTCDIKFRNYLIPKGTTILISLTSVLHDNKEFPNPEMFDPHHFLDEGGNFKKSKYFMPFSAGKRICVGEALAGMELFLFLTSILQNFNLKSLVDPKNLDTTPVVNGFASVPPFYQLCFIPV
Data set [4] deals with Cytochrome P450 2C19 (Homo sapiens, UniProt P33261). Briefly: Inhibition of CYP2C19 in human liver microsomes. The data set is classed as ADME.
Chain of Cytochrome P450 2C19 (P33261 whole entry): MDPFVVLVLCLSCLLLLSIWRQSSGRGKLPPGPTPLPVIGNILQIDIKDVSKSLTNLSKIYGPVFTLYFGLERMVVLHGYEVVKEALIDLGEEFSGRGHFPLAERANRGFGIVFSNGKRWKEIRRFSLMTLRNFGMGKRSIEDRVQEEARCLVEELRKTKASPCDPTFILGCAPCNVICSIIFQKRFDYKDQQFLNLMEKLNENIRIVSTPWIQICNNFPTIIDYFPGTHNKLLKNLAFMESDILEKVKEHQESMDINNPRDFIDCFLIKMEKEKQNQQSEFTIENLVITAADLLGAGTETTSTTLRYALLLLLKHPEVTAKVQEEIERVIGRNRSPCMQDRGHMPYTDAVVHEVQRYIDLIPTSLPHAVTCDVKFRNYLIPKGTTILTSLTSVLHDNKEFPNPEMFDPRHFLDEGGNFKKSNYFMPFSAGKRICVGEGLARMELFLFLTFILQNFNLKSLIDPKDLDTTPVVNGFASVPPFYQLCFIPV
Data set [5] addresses Cytochrome P450 2D6 (Homo sapiens, UniProt P10635). Briefly: Inhibition of CYP2D6 in human liver microsomes. It counts as ADME.
The target in data set [6] is T3, Cytochrome P450 3A4 (Homo sapiens, UniProt P08684). Briefly: Inhibition of CYP3A4 in human liver microsomes. The data set is classed as ADME.
T3 sequence (P08684 whole entry): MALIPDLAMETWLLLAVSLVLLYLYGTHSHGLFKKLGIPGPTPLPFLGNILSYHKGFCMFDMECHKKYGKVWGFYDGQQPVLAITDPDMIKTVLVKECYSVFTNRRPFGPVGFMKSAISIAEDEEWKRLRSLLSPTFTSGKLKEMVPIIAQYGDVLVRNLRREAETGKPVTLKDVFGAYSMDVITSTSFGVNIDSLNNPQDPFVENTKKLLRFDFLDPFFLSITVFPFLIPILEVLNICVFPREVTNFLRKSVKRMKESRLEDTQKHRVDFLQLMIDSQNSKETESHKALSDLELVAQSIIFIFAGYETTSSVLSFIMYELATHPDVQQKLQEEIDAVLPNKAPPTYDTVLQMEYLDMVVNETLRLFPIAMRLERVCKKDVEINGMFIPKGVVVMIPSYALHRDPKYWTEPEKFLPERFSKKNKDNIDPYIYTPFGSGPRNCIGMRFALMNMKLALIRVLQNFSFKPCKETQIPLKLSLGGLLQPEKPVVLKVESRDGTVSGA
For data set [7], the target named is T3, Cytochrome P450 3A4. As to the kind of experiment: Induction of CYP3A4 in […] at 10 uM. The data set is classed as ADME. The gist of the method: (§1)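 CYP3A4 induction tested at 10 μM. Time-dependent inhibition of CYP3A4 tested at up to 50 μM.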
Data set [8] addresses T3, Cytochrome P450 3A4. Briefly: Time-dependent inhibition of CYP3A4 in human liver microsomes at 50 uM. The data set is classed as ADME. The procedure, abridged:
as §1

Data set [9] deals with Voltage-gated inwardly rectifying potassium channel KCNH2 (Homo sapiens, UniProt Q12809). As to the kind of experiment: Inhibition of human ERG expressed in HEK293 cells by whole cell patch clamp assay. It counts as cell-based. The gist of the method: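 hERG measured by whole-cell patch clamp in HEK293 cells, reported as IC50.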
Chain of Voltage-gated inwardly rectifying potassium channel KCNH2 (Q12809 whole entry): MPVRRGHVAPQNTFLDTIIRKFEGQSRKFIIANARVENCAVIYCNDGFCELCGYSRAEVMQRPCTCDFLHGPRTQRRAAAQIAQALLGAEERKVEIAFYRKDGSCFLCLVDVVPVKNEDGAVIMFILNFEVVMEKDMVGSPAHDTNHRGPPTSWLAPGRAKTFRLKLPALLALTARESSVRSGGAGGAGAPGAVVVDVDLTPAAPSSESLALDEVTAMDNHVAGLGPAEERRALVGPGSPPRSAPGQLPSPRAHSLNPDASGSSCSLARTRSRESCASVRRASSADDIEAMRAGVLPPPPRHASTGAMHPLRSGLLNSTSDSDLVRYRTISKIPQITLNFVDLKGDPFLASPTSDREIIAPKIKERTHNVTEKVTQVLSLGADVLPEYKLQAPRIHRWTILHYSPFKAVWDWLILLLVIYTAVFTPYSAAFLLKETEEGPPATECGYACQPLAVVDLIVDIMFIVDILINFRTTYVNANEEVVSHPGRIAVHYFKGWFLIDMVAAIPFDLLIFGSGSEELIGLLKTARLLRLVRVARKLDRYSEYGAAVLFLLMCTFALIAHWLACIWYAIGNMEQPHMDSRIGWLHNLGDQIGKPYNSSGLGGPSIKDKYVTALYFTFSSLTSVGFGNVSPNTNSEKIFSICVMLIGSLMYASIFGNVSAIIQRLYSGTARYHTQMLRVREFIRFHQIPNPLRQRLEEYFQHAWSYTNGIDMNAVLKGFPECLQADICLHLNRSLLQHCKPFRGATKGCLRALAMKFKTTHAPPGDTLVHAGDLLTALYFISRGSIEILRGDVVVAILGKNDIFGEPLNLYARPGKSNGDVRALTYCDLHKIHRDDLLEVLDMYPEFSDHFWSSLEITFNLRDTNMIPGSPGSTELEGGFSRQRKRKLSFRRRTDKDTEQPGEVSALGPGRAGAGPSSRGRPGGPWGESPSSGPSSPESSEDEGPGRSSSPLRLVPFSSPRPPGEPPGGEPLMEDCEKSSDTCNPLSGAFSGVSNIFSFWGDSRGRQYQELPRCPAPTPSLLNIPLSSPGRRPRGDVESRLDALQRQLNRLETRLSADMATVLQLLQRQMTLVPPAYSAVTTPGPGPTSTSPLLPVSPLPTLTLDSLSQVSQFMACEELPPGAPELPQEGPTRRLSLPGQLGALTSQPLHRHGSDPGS
Background: Patch clamp records ionic current or voltage across a cell membrane.

A short description of data set [10]: Mutagenicity in Salmonella typhimurium by Ames test. The data set is classed as toxicity. Conditions: salmonella enterica subsp. enterica serovar typhimurium.
Data set [11] concerns Lymphoma cell line. As to the kind of experiment: Genotoxicity in mouse lymphoma cells in presence of rat liver S9 fraction. The data set is classed as toxicity, cell-based.
Data set [12] concerns Lymphoma cell line. Briefly: Genotoxicity in mouse lymphoma cells in absence of rat liver S9 fraction. It counts as toxicity, cell-based.
A short description of data set [13]: Distribution coefficient, logD of compound at pH 7.4. It counts as physicochemical. Conditions: octanol/water; call rule not given here. The procedure, abridged:
(§2)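 logD measured at pH 7.4. Kinetic solubility measured by CLND. Solubility also measured in FaSSIF and FeSSIF biorelevant media.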

Data set [14] is described as follows: Kinetic solubility of compound by chemiluminescent nitrogen detection method. As to conditions: read-out: Kinetic_solubility. It counts as physicochemical. The gist of the method:
as §2

A short description of data set [15]: Solubility of compound in fasted state simulated intestinal fluid. It counts as physicochemical. The procedure, abridged: as §2
The nature of data set [16]: Solubility of compound in fed state simulated intestinal fluid. It counts as physicochemical. The procedure, abridged:
as §2

A short description of data set [17]: Apparent permeability from apical to basolateral side in human CaCo2 cells. It counts as ADME, cell-based. Conditions: Caco-2. The gist of the method:
(§3)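 Caco-2 monolayer permeability, measured as Papp in the apical-to-basolateral and basolateral-to-apical directions.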
(In general: Caco-2 cells form a polarised layer with tight junctions and transporters.)

A short description of data set [18]: Apparent permeability from basolateral to apical side in human CaCo2 cells. The data set is classed as ADME, cell-based. As to conditions: Caco-2. The procedure, abridged: as §3
Data set [19] is described as follows: Intrinsic clearance in pooled rat liver microsomes at 1 uM incubated up to 40 mins in presence of NADPH by LC-MS/MS analysis. The data set is classed as ADME, Microsome. The procedure, abridged:
(§4)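 Metabolic stability was assessed in liver microsomes (rat, dog, human) and hepatocytes (dog, human). Intrinsic clearance was calculated as μL/min/g liver.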

Data set [20] can be described thus: Intrinsic clearance in pooled dog liver microsomes at 1 uM incubated up to 40 mins in presence of NADPH by LC-MS/MS analysis. The data set is classed as ADME, Canis lupus familiaris, Microsome. The procedure, abridged:
as §4

A short description of data set [21]: Intrinsic clearance in pooled human liver microsomes at 1 uM incubated up to 40 mins in presence of NADPH by LC-MS/MS analysis. The data set is classed as ADME, Microsome. The gist of the method:
as §4

A short description of data set [22]: Intrinsic clearance in pooled cryopreserved dog hepatocytes at 1 uM incubated up to 90 mins by LC-MS/MS analysis. It counts as ADME, cell-based, Canis lupus familiaris, Hepatocyte. Conditions: 1.5 h. The procedure, abridged:
as §4

Results on one compound are retold here after ChEMBL document CHEMBL4431376, “CZ415, a Highly Selective mTOR Inhibitor Showing in Vivo Efficacy in a Collagen Induced Arthritis Model” (ACS Med Chem Lett, 2016).

Values after ≈ are worked out from the molar mass of the structure shown. Where only a bound is given, the exact number is not on record here.

Chain of Cytochrome P450 2D6 (P10635 whole entry): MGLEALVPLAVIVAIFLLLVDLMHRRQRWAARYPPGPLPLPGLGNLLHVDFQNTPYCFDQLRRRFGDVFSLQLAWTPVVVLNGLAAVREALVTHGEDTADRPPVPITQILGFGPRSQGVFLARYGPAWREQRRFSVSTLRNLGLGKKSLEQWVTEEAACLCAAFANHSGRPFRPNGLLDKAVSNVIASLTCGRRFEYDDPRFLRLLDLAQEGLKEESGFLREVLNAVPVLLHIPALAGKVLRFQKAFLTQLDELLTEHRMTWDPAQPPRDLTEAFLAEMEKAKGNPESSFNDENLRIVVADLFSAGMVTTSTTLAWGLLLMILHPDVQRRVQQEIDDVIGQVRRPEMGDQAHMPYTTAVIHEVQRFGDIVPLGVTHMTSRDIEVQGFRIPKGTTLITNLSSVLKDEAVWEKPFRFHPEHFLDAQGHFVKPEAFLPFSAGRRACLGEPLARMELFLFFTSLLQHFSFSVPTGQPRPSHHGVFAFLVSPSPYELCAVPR

The term IC50 denotes the concentration at which inhibition is half-maximal. As a reminder, the logD is lipophilicity at a set pH, counting ionised and neutral species. The solubility is the dissolved amount per volume that the medium holds. Low values mean a poorly soluble substance, high ones a readily soluble substance. By Papp A→B is commonly meant the apparent permeability from the apical to the basolateral side of a cell layer. A word on the Papp B→A: it is how fast a substance crosses the layer from the basolateral side. With `CCNC(=O)Nc1ccc(-c2nc(N3CCOC[C@@H]3C)c3c(n2)C(C)(C)S(=O)(=O)C3)cc1`, the “inhibition (INH)” value in [1], in [2], in [3], in data set [4], in [5] and in data set [6] was “Not Active” in each case. Also, the Activity result in [7] is “Not Active”; in data set [10], “Non-Toxic”; in data set [11], “Non-Toxic”; in data set [12], “Non-Toxic”. Besides, the TDI entry in data set [8] is “Not Active”. Moreover, the IC50 in data set [9] turned out to be 48 µM. Moreover, the log distribution coefficient (logD) in data set [13] was 4.31. In addition, the solubility kinetic in [14] turned out to be 150 µM (≈ 68.7 µg/mL). Also, the solubility in data set [15] is 11.1 µg/mL (≈ 24.2 µM); in data set [16], 60.1 µg/mL (≈ 131 µM). In [17], the apparent permeability from apical to basolateral (Papp A→B) amounted to 0.047 ×10⁻⁶ cm/s. Also, the Papp B→A in data set [18] turned out to be 0.102 ×10⁻⁶ cm/s. Besides, the CLH is less than 0.6 µL/min/g in [19], less than 1.1 µL/min/g in [20], 1.5 µL/min/g in data set [21] and less than 0.8 µL/min/g in [22].
